RAD54 branch: RAD54 (human) branch migration inhibition; RAD54 Holliday junction branch migration, FAM/BHQ fluorescence; Q92698; inhibition, % at 10.4 µM; hit rate 0.14% among 360,000;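 active means mean normalized replicate activity at least 40 and at least half of replicates scoring 40 or more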;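 further: 0% = median of neutral control wells and 100% = median of positive control wells; inhibitors cause a drop in the FAM fluorescence signal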
S100A4 inh HTS: inhibitors of human S100A4 binding to myosin IIA peptide; S100A4/TAMRA-MyoIIA peptide fluorescence polarization; inhibition, % at 10.7 µM; P26447; AID 652163; hit rate 0.14% among 360,000;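 active means mean inhibition of at least 70% across replicates, with every replicate also reaching that level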
Target sequence (P26447 whole entry, looked up): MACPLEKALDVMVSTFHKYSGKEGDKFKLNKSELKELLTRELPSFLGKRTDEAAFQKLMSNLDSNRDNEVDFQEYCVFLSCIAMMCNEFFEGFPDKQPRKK
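Material: S100A4 monomer (human). Medium: Calcium-containing HEPES buffer, pH 7.2. Probe or stimulus: labelled myosin peptide probe, 5 nM. Compound dosing: one concentration per compound. Timing: polarization read 5 min after assay mix addition, stable 5–60 min. Benchmarks: DMSO as neutral control, TFP as positive control.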
AF4-AF9 inh: MLL-AF4/AF9 protein interaction inhibition. inhibition, % at 10 µM. P42568. hit rate 0.47% among 350,000. AID 651704. AlphaScreen, biotin-AF4 peptide binding to FLAG-AF9;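 active means every replicate reaching a set inhibition limit, whatever the replicate mean, cut at about 25% in these data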;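 further: 0% = plate neutral control median and 100% = total signal loss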
GSIS activator: GLuc luminescence reporter in INS-1E cells, primary screen for activators of glucose-dependent secretion of insulin. activation, % at 16.6 µM. hit rate 0.61% among 370,000. INS-1E GLuc reporter insulin secretion, 2-3 h;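 active means lowest replicate activation of at least 40%, so every replicate reaches that level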;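 further: 0% = median of neutral control wells and 100% = median of IBMX positive control wells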
RAD52 inh: inhibitors of human RAD52 DNA annealing | inhibition, % at 18.7 µM | P43351 | hit rate 0.46% among 360,000 | recombinant RAD52 DNA annealing, FRET fluorescence | AID 651710;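 active means every replicate showing at least 50% inhibition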
Target sequence (P43351 whole entry, looked up): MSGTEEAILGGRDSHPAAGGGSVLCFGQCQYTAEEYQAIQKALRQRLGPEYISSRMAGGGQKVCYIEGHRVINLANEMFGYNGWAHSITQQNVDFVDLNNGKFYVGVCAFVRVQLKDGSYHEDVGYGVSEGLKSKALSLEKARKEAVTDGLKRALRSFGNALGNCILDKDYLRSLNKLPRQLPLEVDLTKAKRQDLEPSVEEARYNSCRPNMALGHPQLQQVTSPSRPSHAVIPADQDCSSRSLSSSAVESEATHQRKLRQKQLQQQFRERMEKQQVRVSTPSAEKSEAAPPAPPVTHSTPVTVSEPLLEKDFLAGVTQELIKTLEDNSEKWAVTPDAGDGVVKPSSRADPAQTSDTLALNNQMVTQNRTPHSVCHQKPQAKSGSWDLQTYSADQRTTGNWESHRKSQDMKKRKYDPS
Active calls of the source: *; i = inactive; / = not tested or not shown; + = active, no number. In the library only some 1.3% were active in any assay of this set; here they are far more common.

SMILES | RAD54 branch | S100A4 inh HTS | AF4-AF9 inh | GSIS activator | RAD52 inh
O=C(NCCc1ccncc1)[C@@H]1[C@@H](CO)[C@@H]2Cn3c(ccc(C4=CCCCC4)c3=O)[C@H]1N2CC1CC1 | -7 | -4 | / | 11 | -14
CO[C@@H](CN(C)CC1CCOCC1)[C@@H](C)CN(C(=O)Nc1ccc(F)cc1)[C@@H](C)CO | -1 | -2 | -2 | 14 | -5
CN(C)c1ccc(C(=S)Nc2ccccc2)cc1 | / | 2 | 1 | / | 4
O=C(NCCO)c1cc2c([nH]c3ccccc32)c(-c2ccccc2)n1 | -18 | -2 | -5 | -29 | -8
COc1ccc(O)c(C(=O)c2cc(C#N)c(=O)n(-c3ccc(Cl)cc3)c2)c1 | / | -4 | 29* | 4 | -33
CNC[C@@H]1Oc2cc(C#Cc3ccc(F)cc3)ccc2S(=O)(=O)N([C@H](C)CO)C[C@H]1C | 5 | -16 | 10 | -21 | 47
CCNc1nc(NC(C)C)nc(N(C#N)C(C)C(=O)N(C)C)n1 (centres undefined) | -7 | / | / | / | /
COc1cccc(C2CC(=O)NC(SC)=C2C#N)c1 (centres undefined) | -2 | -5 | 25* | / | -2
COc1ccc(NC(=O)Nc2ccc3c(c2)C(=O)N([C@H](C)CO)C[C@@H](C)[C@H](CN(C)Cc2ccc4c(c2)OCO4)OCCCC[C@@H](C)O3)cc1 | 2 | 7 | 27* | -30 | 2
COc1ccc(Cc2nnc(-c3ccccc3)o2)cc1 | / | -3 | / | 46* | -14
Cc1noc(C)c1NC(=O)N(C)C[C@H]1Oc2ncc(C#CC3CCCC3)cc2C(=O)N([C@@H](C)CO)C[C@@H]1C | 1 | -1 | -1 | -7 | -8
C[C@H]1CN([C@@H](C)CO)C(=O)c2cc(NC(=O)NC3CCCCC3)ccc2O[C@@H]1CN(C)S(=O)(=O)c1ccc(Cl)cc1 | -8 | -4 | 0 | -20 | -19
COc1cc2c(cc1[N+](=O)[O-])n(C(C)C)c(=O)n2C(C)C | / | -2 | 1 | 58* | -9
COc1ccc2c3c([nH]c2c1)[C@H](CO)N(C(=O)Nc1cccc(F)c1)CC31CN(CC2CC2)C1 | / | 12 | 29* | -15 | 2
COC(=O)C1=C(C)N(Cc2cccc(C(F)(F)F)c2)C(=NCc2ccc(OC)cc2)NC1c1cccc(Cl)c1 (centres undefined) | / | -2 | 4 | + | -6
CN(C)c1ccc(CNc2ccc3c(c2)ncn3C(C)(C)C)cc1 | 1 | 3 | 35* | -32 | -14
CCN1CCN(Cc2ccc(NC(=O)c3cc(NC(=O)N4CCNC4=O)cc(OC)c3)cc2C(F)(F)F)CC1 | 13 | -10 | 11 | -3 | 33
C[C@@H]1CCCCO[C@@H](CN(C)S(=O)(=O)c2ccccc2)[C@@H](C)CN([C@@H](C)CO)C(=O)c2cc(NC(=O)CCCN(C)C)ccc2O1 | -4 | 151* | -4 | 8 | 20
COCCn1c(SCC(=O)N2CCCC2)nnc1-c1ccoc1C | -22 | / | / | / | /
CN(C)c1ccc(C=c2c3ccccc3n3c2cc(-c2ccc(Cl)cc2)[n+]3C)cc1 | / | 9 | 58* | -38 | 11
COc1ccc(CCNC(=O)C(=O)NN=C2CCCCCCC2)cc1OC | -8 | 0 | -4 | 59* | -5
O=C(C[C@@H]1C[C@H]2c3cc(NC(=O)Nc4ccccc4)ccc3O[C@H]2[C@@H](CO)O1)NCc1ccccc1 | 3 | -16 | 2 | 4 | 2
Cc1ccc(-c2ccc3c(c2)O[C@H](CN(C)Cc2cncnc2)[C@@H](C)CN([C@@H](C)CO)S3(=O)=O)cc1 | -2 | 11 | 5 | 9 | 7
C[C@@H]1CN([C@H](C)CO)C(=O)c2cccc(NC(=O)NC3CCCCC3)c2O[C@H]1CN(C)S(=O)(=O)c1cn(C)cn1 | -4 | -12 | -3 | 3 | 2
CCC(CNc1cc(OC)cc2cccnc12)NC1CCCCC1 (centres undefined) | / | 140* | 56* | -12 | 36
SMILES | RAD54 branch | S100A4 inh HTS | AF4-AF9 inh | GSIS activator | RAD52 inh
C[C@@H]1CN([C@@H](C)CO)S(=O)(=O)c2ccc(C#CC3CCCC3)cc2O[C@H]1CN(C)C(=O)c1cccc(F)c1 | / | / | / | -12 | /
C[C@@H]1CN([C@H](C)CO)C(=O)CCCn2cc(nn2)CO[C@@H]1CN(C)Cc1ccc(C(=O)Nc2ccccc2N)cc1 | -13 | 4 | -5 | 13 | -2
C=CCn1c(O)c(N=NC(=O)CNC(=O)c2ccco2)c2ccccc21 | / | 0 | -1 | 42* | -1
N#CC1=C(N)OC2=C(C(=O)CC(c3ccccc3)C2)C1c1cccnc1 (centres undefined) | / | / | / | 47* | /
Cn1c(=O)cc(SCC(=O)NCCCN2CCOCC2)c2ccccc21 | -8 | / | / | / | /
COc1ccc(S(=O)(=O)N2CCCCN3[C@H](CO)[C@@H](c4ccc(C5=CCCC5)cc4)[C@H]3C2)cc1 | -6 | / | / | 23 | /
CCOC(=O)c1[nH]cnc1C(=O)NC(C)C | -2 | / | / | 41* | /
CCOc1ncccc1C(=O)OCc1ccc(C#N)cc1 | / | / | / | 55* | /
C#CCOCCOCCOCCNc1nc(N2CCN(C(=O)CCCCCCCCCCNC(=O)Cn3cc(CCCCCN)nn3)CC2)nc(N2CCN(C(=O)CCCCCCCCCCNC(=O)[C@@H](CCC(=O)O)n3cc(CCCCCN)nn3)CC2)n1 | 4 | / | / | / | /
CCN(CC)c1ccc(NC(=O)Nc2ccccc2)cc1 | 15 | -15 | 25* | 5 | -5
Cc1ccc(C=Nc2ccccc2C(N)=O)o1 | / | -2 | -9 | -11 | -9
CNC[C@@H](CC1CCCCC1)NC[C@H](CC(C)C)NCCc1cccc(C(F)(F)F)c1 | 28 | 4 | 15 | 480* | 13
Cc1nc2ncccn2c1-c1csc(Nc2ccc(N(C)C)cc2)n1 | / | -4 | 44* | -2 | 4
CCC(=O)N1C[C@H](C)[C@H](OC)CN(C)C(=O)c2ccc(NC(=O)c3ccccc3)cc2OC[C@H]1C | / | / | -3 | -11 | /
C[C@H]1CN([C@@H](C)CO)C(=O)Cc2cc(N(C)C)ccc2O[C@@H]1CN(C)Cc1ccc(Oc2ccccc2)cc1 | -20 | -1 | 26* | 5 | 23
CCc1ccc(OCC(=O)NC(NC(=S)Nc2ccccc2)C(Cl)(Cl)Cl)cc1 (centres undefined) | -4 | / | / | 199* | /
O=C(NC[C@H]1N[C@H](CO)[C@@H]1c1ccc(C2=CCCCC2)cc1)c1ccc(F)cc1 | -7 | -28 | 13 | -7 | 15
C[C@H]1CCCCO[C@H](CN(C)C(=O)c2ccncc2)[C@@H](C)CN([C@@H](C)CO)C(=O)c2cc(NS(=O)(=O)c3cn(C)cn3)ccc2O1 | 2 | -6 | -5 | 9 | -5

Source: PubChem BioAssay
